In ChEMBL document CHEMBL3232916, “1-(4-Methoxyphenyl)-5-(3,4,5-trimethoxyphenyl)-1H-1,2,4-triazole-3-carboxamides: synthesis, molecular modeling, evaluation of their anti-inflammatory activity and ulcerogenicity” (Eur J Med Chem, 2014):
pIC50: −log10 of the molar value.

Tests used:
[1] = tested on: Rattus norvegicus; test: Antiinflammatory activity in albino rat assessed as inhibition of carrageenan-induced paw edema at 0.28 mmol/kg, po administered 30 mins before carrageenan challenge measured after 4 hrs relative to control; format: functional
In short: (§1)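 Male albino rats, n = 4 per group. Dosed orally as a suspension in 0.5% w/v CMC in water; controls received CMC alone. 0.1 mL of freshly prepared 1% carrageenan in saline was injected subplantar into the right hind paw 30 min after dosing, with saline in the left paw. Right paw thickness was read by Vernier caliper before and at 1–5 h. Result is % decrease in edema vs control, mean ± S.E.M.; one-way ANOVA.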

[2] = tested on: Rattus norvegicus; test: Antiinflammatory activity in albino rat assessed as inhibition of carrageenan-induced paw edema at 0.28 mmol/kg, po administered 30 mins before carrageenan challenge measured after 3 hrs relative to celecoxib; format: functional; conditions: read-out: INH
In short: (§2)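 Calculated from the 3 h % edema inhibition in carrageenan paw edema (male albino rats, oral dosing in 0.5% CMC 30 min before 1% carrageenan subplantar injection). Expressed as % of the inhibition given by the reference drug in the same assay.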

[3] = tested on: Rattus norvegicus; test: Antiinflammatory activity in albino rat assessed as inhibition of carrageenan-induced paw edema at 0.28 mmol/kg, po administered 30 mins before carrageenan challenge measured after 3 hrs relative to indomethacin; format: functional; conditions: read-out: INH; in short: as §2
[4] = tested on: Rattus norvegicus; test: Ulcerogenic effect in albino rat assessed as ulcer index at 0.28 mmol/kg, po; format: toxicity, organism-based; conditions: in vivo
In short: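 Rat gastric ulcers were graded by area: level I <1 mm², level II 1–3 mm², level III >3 mm². Ulcer index = 1×(level I count) + 2×(level II) + 3×(level III). Reported as mean ± S.E.M., n = 4.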

[5] = target: T1, Prostaglandin G/H synthase 1 (Ovis aries, UniProt P05979); test: Inhibition of ovine COX1 assessed as prostaglandin F2alpha level
T1 sequence (P05979 whole entry): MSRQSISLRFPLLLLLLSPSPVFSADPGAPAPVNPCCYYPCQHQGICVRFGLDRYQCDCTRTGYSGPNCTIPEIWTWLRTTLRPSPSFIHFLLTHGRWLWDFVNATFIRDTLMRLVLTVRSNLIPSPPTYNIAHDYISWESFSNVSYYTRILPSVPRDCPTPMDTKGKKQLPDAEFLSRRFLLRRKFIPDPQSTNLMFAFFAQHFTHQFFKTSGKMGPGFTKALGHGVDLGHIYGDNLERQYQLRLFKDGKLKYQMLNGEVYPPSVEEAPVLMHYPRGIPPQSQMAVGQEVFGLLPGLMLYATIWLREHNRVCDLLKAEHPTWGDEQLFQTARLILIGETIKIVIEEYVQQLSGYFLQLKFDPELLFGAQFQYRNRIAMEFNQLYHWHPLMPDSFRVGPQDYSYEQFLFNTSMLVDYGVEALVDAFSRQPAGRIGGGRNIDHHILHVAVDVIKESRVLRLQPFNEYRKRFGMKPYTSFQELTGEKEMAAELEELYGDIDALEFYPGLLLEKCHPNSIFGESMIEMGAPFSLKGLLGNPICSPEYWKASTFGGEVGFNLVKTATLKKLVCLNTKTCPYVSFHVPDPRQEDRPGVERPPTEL

[6] = target: T2, Prostaglandin G/H synthase 2 (Homo sapiens, UniProt P35354); test: Inhibition of human recombinant COX2 assessed as prostaglandin F2alpha level
T2 sequence (P35354 whole entry): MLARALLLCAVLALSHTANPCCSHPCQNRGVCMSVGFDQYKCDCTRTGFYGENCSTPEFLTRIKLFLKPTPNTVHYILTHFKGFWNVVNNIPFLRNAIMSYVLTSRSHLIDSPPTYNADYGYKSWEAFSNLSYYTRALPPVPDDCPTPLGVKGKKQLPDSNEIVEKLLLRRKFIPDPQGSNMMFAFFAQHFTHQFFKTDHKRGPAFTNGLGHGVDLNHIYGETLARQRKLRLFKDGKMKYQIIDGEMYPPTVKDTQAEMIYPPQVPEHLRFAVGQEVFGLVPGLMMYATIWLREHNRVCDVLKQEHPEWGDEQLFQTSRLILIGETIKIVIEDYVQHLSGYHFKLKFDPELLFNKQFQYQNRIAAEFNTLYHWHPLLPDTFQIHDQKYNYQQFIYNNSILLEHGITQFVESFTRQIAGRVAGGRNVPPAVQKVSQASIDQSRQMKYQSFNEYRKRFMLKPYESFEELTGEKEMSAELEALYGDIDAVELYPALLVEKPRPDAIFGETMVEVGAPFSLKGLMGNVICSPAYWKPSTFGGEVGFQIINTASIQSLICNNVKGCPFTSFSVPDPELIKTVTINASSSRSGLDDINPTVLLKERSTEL

[7] = tested on: Rattus norvegicus; test: Antiinflammatory activity in albino rat assessed as inhibition of carrageenan-induced paw edema at 0.28 mmol/kg, po administered 30 mins before carrageenan challenge measured after 3 hrs relative to control; format: functional; in short: as §1
[8] = tested on: Rattus norvegicus; test: Antiinflammatory activity in albino rat assessed as inhibition of carrageenan-induced paw edema at 0.28 mmol/kg, po administered 30 mins before carrageenan challenge measured after 1 hr relative to control; format: functional; in short: as §1
[9] = tested on: Rattus norvegicus; test: Antiinflammatory activity in albino rat assessed as inhibition of carrageenan-induced paw edema at 0.28 mmol/kg, po administered 30 mins before carrageenan challenge measured after 5 hrs relative to control; format: functional; in short: as §1
[10] = tested on: Rattus norvegicus; test: Antiinflammatory activity in albino rat assessed as inhibition of carrageenan-induced paw edema at 0.28 mmol/kg, po administered 30 mins before carrageenan challenge measured after 2 hrs relative to control; format: functional; in short: as §1

SMILES | inhibition in vivo at 280 µmol/kg [1] [%] | paw edema inhibition relative to celecoxib at 280 µmol/kg [2] [%] | paw edema inhibition relative to indomethacin at 280 µmol/kg [3] [%] | UI [4] | pIC50 [5] | pIC50 [6] | inhibition in vivo at 280 µmol/kg [7] [%] | inhibition in vivo at 280 µmol/kg [8] [%] | inhibition in vivo at 280 µmol/kg [9] [%] | inhibition in vivo at 280 µmol/kg [10] [%]
COc1ccc(-n2nc(C(=O)Nc3ccc(Cl)cc3)nc2-c2cc(OC)c(OC)c(OC)c2)cc1 | 75 | 115 | 100 | 5 | < 4.00 | < 4.00 | 78 | 55 | 70 | 70
CCNC(=O)c1nc(-c2cc(OC)c(OC)c(OC)c2)n(-c2ccc(OC)cc2)n1 | 58 | 101 | 88 | 9 | – | – | 69 | 60 | 52 | 68
COc1ccc(NC(=O)c2nc(-c3cc(OC)c(OC)c(OC)c3)n(-c3ccc(OC)cc3)n2)cc1 | 63 | 99 | 86 | 4.5 | – | – | 67 | 39 | 51 | 45
COc1ccc(-n2nc(C(=O)Nc3ccc(Br)cc3)nc2-c2cc(OC)c(OC)c(OC)c2)cc1 | 59 | 97 | 85 | 1.8 | < 4.00 | < 4.00 | 66 | 40 | 57 | 50
COc1ccc(-n2nc(C(=O)Nc3ccc(C)cc3)nc2-c2cc(OC)c(OC)c(OC)c2)cc1 | 58 | 88 | 77 | 5.5 | – | – | 60 | 38 | 42 | 60
COc1ccc(-n2nc(C(=O)Nc3ccc(O)cc3)nc2-c2cc(OC)c(OC)c(OC)c2)cc1 | 37 | 74 | 64 | 1 | – | – | 50 | 36 | 27 | 35
Cc1ccc(-c2cc(C(F)(F)F)nn2-c2ccc(S(N)(=O)=O)cc2)cc1 [CELECOXIB] | 57 | – | – | 0.5 | – | – | 68 | 42 | 51 | 48
COc1ccc(-n2nc(C(=O)Nc3ccccc3OC)nc2-c2cc(OC)c(OC)c(OC)c2)cc1 | 24 | 44 | 38 | 5 | – | – | 30 | 52 | 10 | 57
COc1ccc(-n2nc(C(=O)Nc3ccc(C(=O)O)cc3)nc2-c2cc(OC)c(OC)c(OC)c2)cc1 | 69 | 109 | 95 | 12 | – | – | 74 | 50 | 60 | 57
COc1ccc(-n2nc(C(=O)Nc3ccc(OC)c(OC)c3)nc2-c2cc(OC)c(OC)c(OC)c2)cc1 | 70 | 115 | 100 | 7 | < 4.00 | < 4.00 | 78 | 57 | 61 | 68
COc1ccc(-n2nc(C(N)=O)nc2-c2cc(OC)c(OC)c(OC)c2)cc1 | 71 | 106 | 92 | 9 | – | – | 72 | 40 | 64 | 59
COc1ccc(-n2nc(C(=O)Nc3cccc(C(F)(F)F)c3)nc2-c2cc(OC)c(OC)c(OC)c2)cc1 | 56 | 96 | 83 | 5 | – | – | 65 | 48 | 50 | 55
COc1ccc(-n2nc(C(=O)Nc3ccccc3)nc2-c2cc(OC)c(OC)c(OC)c2)cc1 | 50 | 79 | 69 | 4 | – | – | 54 | 45 | 46 | 51
